In ChEMBL document CHEMBL4002615, “Investigation of piperazine benzamides as human β3 adrenergic receptor agonists for the treatment of overactive bladder” (Bioorg Med Chem Lett, 2017):

How the values were obtained:
[1] = target: T1, Beta-3 adrenergic receptor (Homo sapiens, UniProt P13945); assay: Agonist activity at human beta3 adrenergic receptor
In short: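 Human β3 receptor agonist EC50 given as the mean of at least two experiments.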
Target sequence in this assay (P13945 whole entry): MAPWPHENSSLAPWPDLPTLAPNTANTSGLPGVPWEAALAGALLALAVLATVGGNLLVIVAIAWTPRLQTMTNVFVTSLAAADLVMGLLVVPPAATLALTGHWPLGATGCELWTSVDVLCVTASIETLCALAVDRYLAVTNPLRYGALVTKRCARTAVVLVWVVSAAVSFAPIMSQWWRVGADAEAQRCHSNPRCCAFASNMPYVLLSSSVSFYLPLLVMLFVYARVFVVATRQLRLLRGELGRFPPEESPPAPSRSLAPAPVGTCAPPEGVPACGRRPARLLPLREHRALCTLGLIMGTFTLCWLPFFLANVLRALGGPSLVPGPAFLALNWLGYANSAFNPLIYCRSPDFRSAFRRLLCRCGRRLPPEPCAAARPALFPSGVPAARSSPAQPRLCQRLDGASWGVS

[2] = target: T1, Beta-3 adrenergic receptor; assay: Agonist activity at human beta3 adrenergic receptor relative to R-(-)-isoproterenol
Target sequence in this assay (P13945 whole entry, looked up): as the sequence (P13945 whole entry) above

[3] = target: Beta-1 adrenergic receptor (Homo sapiens, UniProt P08588); assay: Activity at human beta1 adrenergic receptor
Chain of Beta-1 adrenergic receptor (P08588 whole entry): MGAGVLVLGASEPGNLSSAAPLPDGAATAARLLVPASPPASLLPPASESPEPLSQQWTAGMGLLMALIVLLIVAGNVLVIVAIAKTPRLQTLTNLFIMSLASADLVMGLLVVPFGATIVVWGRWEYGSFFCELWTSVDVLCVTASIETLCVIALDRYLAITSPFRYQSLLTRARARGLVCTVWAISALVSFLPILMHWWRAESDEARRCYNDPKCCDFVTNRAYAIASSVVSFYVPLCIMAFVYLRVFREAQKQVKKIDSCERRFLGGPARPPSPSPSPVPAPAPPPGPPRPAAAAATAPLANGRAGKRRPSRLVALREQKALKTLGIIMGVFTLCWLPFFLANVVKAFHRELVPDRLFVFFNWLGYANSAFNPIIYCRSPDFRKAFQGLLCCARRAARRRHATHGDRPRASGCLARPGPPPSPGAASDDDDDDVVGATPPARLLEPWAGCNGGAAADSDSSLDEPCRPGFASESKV

[4] = target: Beta-2 adrenergic receptor (Homo sapiens, UniProt P07550); assay: Activity at human beta2 adrenergic receptor
Chain of Beta-2 adrenergic receptor (P07550 whole entry): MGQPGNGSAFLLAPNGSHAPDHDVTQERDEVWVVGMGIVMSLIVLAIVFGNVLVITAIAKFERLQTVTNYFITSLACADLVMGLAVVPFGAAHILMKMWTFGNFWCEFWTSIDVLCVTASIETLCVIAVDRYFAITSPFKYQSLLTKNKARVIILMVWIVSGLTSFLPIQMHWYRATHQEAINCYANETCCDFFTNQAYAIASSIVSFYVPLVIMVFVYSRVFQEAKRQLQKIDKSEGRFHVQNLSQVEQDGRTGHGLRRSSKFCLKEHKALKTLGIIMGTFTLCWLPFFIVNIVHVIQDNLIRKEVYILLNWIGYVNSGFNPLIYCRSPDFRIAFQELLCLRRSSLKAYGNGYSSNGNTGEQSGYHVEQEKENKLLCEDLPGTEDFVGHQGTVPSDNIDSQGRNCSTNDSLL

[5] = target: Voltage-gated inwardly rectifying potassium channel KCNH2 (Homo sapiens, UniProt Q12809); assay: Inhibition of human ERG
[6] = target: Sodium channel protein type 5 subunit alpha (Homo sapiens, UniProt Q14524); assay: Inhibition of human Nav1.5 by electrophysiology method
Chain of Sodium channel protein type 5 subunit alpha (Q14524 whole entry): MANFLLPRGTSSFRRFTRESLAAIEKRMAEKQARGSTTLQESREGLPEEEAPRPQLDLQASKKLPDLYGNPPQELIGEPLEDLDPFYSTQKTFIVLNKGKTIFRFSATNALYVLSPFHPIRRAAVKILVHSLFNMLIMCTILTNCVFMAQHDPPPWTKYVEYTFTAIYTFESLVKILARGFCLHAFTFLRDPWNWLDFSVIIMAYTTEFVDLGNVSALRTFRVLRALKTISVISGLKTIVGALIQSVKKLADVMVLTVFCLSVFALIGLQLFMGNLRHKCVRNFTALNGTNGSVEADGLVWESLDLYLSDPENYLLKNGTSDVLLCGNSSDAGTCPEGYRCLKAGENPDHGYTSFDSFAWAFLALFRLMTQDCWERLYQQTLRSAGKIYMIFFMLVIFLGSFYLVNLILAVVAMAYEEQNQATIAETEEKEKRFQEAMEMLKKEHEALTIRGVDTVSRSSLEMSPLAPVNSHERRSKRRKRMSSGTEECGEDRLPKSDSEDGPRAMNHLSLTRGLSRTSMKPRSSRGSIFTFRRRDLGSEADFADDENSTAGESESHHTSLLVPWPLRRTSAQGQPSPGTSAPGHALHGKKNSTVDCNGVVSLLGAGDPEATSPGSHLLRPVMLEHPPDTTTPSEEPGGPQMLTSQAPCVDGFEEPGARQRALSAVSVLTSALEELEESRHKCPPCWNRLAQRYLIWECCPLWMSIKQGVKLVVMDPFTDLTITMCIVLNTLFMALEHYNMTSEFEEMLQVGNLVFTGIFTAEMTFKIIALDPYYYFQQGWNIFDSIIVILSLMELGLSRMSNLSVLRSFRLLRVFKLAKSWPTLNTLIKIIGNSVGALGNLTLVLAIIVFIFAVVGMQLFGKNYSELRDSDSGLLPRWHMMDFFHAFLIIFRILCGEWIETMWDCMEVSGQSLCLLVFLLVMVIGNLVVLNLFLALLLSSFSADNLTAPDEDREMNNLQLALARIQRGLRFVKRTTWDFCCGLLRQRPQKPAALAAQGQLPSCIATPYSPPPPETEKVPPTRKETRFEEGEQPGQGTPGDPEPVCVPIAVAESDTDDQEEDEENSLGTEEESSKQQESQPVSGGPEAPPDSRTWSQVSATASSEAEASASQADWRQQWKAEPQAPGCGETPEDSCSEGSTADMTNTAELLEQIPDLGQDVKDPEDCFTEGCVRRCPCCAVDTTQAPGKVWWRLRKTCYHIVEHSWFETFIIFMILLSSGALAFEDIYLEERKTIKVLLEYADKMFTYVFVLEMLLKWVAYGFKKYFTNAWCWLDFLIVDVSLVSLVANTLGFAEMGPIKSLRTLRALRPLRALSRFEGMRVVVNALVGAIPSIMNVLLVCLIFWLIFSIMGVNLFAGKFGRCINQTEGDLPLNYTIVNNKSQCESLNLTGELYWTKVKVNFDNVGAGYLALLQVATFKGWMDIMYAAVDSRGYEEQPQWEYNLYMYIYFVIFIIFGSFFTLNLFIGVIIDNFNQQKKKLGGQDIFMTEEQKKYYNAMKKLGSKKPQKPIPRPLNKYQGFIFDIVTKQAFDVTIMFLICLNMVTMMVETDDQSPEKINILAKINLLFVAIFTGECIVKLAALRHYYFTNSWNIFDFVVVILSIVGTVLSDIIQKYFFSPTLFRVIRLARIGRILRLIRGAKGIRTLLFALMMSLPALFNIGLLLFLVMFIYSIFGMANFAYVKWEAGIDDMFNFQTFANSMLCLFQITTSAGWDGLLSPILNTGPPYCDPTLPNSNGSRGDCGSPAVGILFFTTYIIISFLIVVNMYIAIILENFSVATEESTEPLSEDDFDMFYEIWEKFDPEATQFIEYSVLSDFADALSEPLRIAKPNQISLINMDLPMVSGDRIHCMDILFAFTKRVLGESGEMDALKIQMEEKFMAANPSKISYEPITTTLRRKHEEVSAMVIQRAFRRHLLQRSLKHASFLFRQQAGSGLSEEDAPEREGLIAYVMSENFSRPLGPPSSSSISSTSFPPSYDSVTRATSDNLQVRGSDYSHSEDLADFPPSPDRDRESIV

[7] = target: Sodium-dependent serotonin transporter (Homo sapiens, UniProt P31645); assay: Inhibition of SERT (unknown origin)
Chain of Sodium-dependent serotonin transporter (P31645 whole entry): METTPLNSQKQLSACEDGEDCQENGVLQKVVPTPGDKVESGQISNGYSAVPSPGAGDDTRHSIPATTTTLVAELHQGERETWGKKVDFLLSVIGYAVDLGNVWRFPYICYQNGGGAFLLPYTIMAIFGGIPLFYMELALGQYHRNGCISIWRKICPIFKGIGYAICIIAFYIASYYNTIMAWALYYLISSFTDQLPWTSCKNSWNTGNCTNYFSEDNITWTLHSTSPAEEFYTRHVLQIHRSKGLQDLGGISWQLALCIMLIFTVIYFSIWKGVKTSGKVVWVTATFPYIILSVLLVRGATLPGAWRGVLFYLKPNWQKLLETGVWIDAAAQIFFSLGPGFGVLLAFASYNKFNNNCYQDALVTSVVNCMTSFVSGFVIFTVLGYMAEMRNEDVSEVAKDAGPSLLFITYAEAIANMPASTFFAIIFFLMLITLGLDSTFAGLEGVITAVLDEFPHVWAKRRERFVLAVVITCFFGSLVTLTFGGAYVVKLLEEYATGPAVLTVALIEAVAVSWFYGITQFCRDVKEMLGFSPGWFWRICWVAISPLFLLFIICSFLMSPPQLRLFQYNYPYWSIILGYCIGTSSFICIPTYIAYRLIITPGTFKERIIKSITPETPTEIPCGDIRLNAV

[8] = Induction of phospholipidosis in human HepG2 cells; format: cell-based; conditions: read-out: A50
[9] = target: Sodium-dependent noradrenaline transporter (Homo sapiens, UniProt P23975); assay: Inhibition of NET (unknown origin) expressed in HEK293 cells assessed as reduction in norepinephrine reuptake; format: cell-based
Chain of Sodium-dependent noradrenaline transporter (P23975 whole entry): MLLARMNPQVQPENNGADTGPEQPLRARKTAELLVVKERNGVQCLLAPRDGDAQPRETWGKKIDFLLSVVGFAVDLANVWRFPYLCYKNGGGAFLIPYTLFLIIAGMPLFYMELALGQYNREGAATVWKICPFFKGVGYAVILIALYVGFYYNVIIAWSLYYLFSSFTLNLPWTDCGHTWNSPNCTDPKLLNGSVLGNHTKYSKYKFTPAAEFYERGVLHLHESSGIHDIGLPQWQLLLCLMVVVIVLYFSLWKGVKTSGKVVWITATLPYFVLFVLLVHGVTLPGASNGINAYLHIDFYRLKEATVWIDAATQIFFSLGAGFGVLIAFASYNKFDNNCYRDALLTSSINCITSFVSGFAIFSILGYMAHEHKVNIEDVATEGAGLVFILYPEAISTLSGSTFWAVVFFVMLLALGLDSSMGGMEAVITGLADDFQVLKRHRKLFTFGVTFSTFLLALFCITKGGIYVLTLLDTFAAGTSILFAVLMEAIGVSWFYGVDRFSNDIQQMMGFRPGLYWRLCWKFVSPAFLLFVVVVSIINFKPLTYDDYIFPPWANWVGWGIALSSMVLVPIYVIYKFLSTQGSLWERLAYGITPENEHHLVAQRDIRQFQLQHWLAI

[10] = Volume of distribution in rat at 1 mg/kg, iv or 2 mg/kg, po; format: ADME, organism-based; conditions: in vivo
[11] = Plasma clearance in rat at 1 mg/kg, iv or 2 mg/kg, po; format: ADME, organism-based
Rattus norvegicus [12] = assay: Unbound clearance in rat at 1 mg/kg, iv or 2 mg/kg, po; format: ADME, organism-based; conditions: in vivo
[13] = Half life in rat at 1 mg/kg, iv or 2 mg/kg, po; format: ADME, organism-based; conditions: in vivo
Rattus norvegicus [14] = assay: Total dose normalized AUC in rat 2 mg/kg, po; format: ADME, organism-based; conditions: in vivo
Rattus norvegicus [15] = assay: Unbound dose normalized AUC in rat 2 mg/kg, po; format: ADME, organism-based; conditions: in vivo
[16] = Oral bioavailability in rat 2 mg/kg; format: ADME, organism-based; conditions: in vivo
[17] = Unbound fraction in rat at 1 mg/kg, iv or 2 mg/kg, po; format: ADME, organism-based; conditions: in vivo
[18] = Plasma clearance in dog at 0.5 mg/kg, iv or 2 mg/kg, po; format: ADME, organism-based, Canis lupus familiaris
[19] = Plasma clearance in rhesus monkey at 0.5 mg/kg, iv or 2 mg/kg, po; format: ADME, organism-based, Macaca mulatta
Canis familiaris [20] = assay: Unbound clearance in dog at 0.5 mg/kg, iv or 2 mg/kg, po; format: ADME, organism-based, Canis lupus familiaris; conditions: in vivo
Rhesus monkey [21] = assay: Unbound clearance in rhesus monkey at 0.5 mg/kg, iv or 2 mg/kg, po; format: ADME, organism-based, Macaca mulatta; conditions: in vivo
[22] = Volume of distribution in dog at 0.5 mg/kg, iv or 2 mg/kg, po; format: ADME, organism-based, Canis lupus familiaris; conditions: in vivo
[23] = Volume of distribution in rhesus monkey at 0.5 mg/kg, iv or 2 mg/kg, po; format: ADME, organism-based, Macaca mulatta; conditions: in vivo
[24] = Half life in dog at 0.5 mg/kg, iv or 2 mg/kg, po; format: ADME, organism-based, Canis lupus familiaris; conditions: in vivo
[25] = Half life in rhesus monkey at 0.5 mg/kg, iv or 2 mg/kg, po; format: ADME, organism-based, Macaca mulatta; conditions: in vivo
Canis familiaris [26] = assay: Total dose normalized AUC in dog at 2 mg/kg, po; format: ADME, organism-based, Canis lupus familiaris; conditions: in vivo
Rhesus monkey [27] = assay: Total dose normalized AUC in rhesus monkey at 2 mg/kg, po; format: ADME, organism-based, Macaca mulatta; conditions: in vivo
Canis familiaris [28] = assay: Unbound dose normalized AUC in dog at 2 mg/kg, po; format: ADME, organism-based, Canis lupus familiaris; conditions: in vivo
Rhesus monkey [29] = assay: Unbound dose normalized AUC in rhesus monkey at 2 mg/kg, po; format: ADME, organism-based, Macaca mulatta; conditions: in vivo
[30] = Oral bioavailability in dog at 2 mg/kg; format: ADME, organism-based, Canis lupus familiaris; conditions: in vivo
[31] = Oral bioavailability in rhesus monkey at 2 mg/kg; format: ADME, organism-based, Macaca mulatta; conditions: in vivo
[32] = Unbound fraction in dog at 0.5 mg/kg, iv or 2 mg/kg, po; format: ADME, organism-based, Canis lupus familiaris; conditions: in vivo
[33] = Unbound fraction in rhesus monkey at 0.5 mg/kg, iv or 2 mg/kg, po; format: ADME, organism-based, Macaca mulatta; conditions: in vivo
[34] = Stability in dog liver microsomes assessed as parent compound remaining after 45 mins; format: ADME, Canis lupus familiaris, microsome; conditions: read-out: Stability
[35] = Stability in rat liver microsomes assessed as parent compound remaining after 45 mins; format: ADME, microsome; conditions: read-out: Stability
[36] = Stability in human liver microsomes assessed as parent compound remaining after 45 mins; format: ADME, microsome; conditions: read-out: Stability
[37] = Stability in rhesus monkey liver microsomes assessed as parent compound remaining after 45 mins; format: ADME, Macaca mulatta, microsome; conditions: read-out: Stability
[38] = Stability in human hepatocytes assessed as parent compound remaining up to 60 mins; format: ADME, cell-based, Hepatocyte; conditions: read-out: Stability
[39] = Stability in dog hepatocytes assessed as parent compound remaining up to 60 mins; format: ADME, cell-based, Canis lupus familiaris, Hepatocyte; conditions: read-out: Stability
[40] = Stability in rat hepatocytes assessed as parent compound remaining up to 60 mins; format: ADME, cell-based, Hepatocyte; conditions: read-out: Stability
[41] = Stability in rhesus monkey hepatocytes assessed as parent compound remaining up to 60 mins; format: ADME, cell-based, Macaca mulatta, Hepatocyte; conditions: read-out: Stability
Rattus norvegicus [42] = assay: In vivo agonist activity at beta3-AR in po dosed rat; format: functional, organism-based
Rattus norvegicus [43] = assay: Effect on nor-epinephrine level in rat brain at 10 mg/kg, po by microdialysis method; format: ADME, organism-based; conditions: in vivo
Rattus norvegicus [44] = assay: Induction of nor-epinephrine efflux in medial prefrontal cortex of rat at 100 mg/kg, po measured 1 hr post dose by microdialysis method relative to control; format: ADME, organism-based; conditions: in vivo

O=C(c1ccc(C[C@@H]2CC[C@H]([C@H](O)c3ccccc3)N2)cc1)N1CCN(Cc2nnn(CC(F)(F)F)n2)CC1
EC50 [1]: 1.9 nM | Emax [2]: 98% | IC50 [3]: > 20 µM | IC50 [4]: > 20 µM | IC50 [5]: 29.9 µM | IC50 [6]: > 30 µM | IC50 [7]: > 10 µM | AC50 [8]: 72 µM | EC50 [9]: 627 nM | Vd [10]: 17 L/kg | clearance [11]: 98 mL/min/kg | CL free (Rattus norvegicus [12]): 151 mL/min/kg | half-life [13]: 168 min | AUC/dose (Rattus norvegicus [14]): 0.14 µM·h/mg/kg | fAUC/dose (Rattus norvegicus [15]): 0.09 µM·h/mg/kg | bioavailability [16]: 46% | fraction unbound [17]: 0.65 | clearance [18]: 22 mL/min/kg | clearance [19]: 19 mL/min/kg | CL free (Canis familiaris [20]): 35 mL/min/kg | CL free (Rhesus monkey [21]): 43 mL/min/kg | Vd [22]: 11 L/kg | Vd [23]: 5.8 L/kg | half-life [24]: 414 min | half-life [25]: 390 min | AUC/dose (Canis familiaris [26]): 1.9 µM·h/mg/kg | AUC/dose (Rhesus monkey [27]): 0.09 µM·h/mg/kg | fAUC/dose (Canis familiaris [28]): 1.2 µM·h/mg/kg | fAUC/dose (Rhesus monkey [29]): 0.04 µM·h/mg/kg | bioavailability [30]: 100% | bioavailability [31]: 5.4% | fraction unbound [32]: 0.63 | fraction unbound [33]: 0.44 | remaining at 0.75 h [34]: 85% | remaining at 0.75 h [35]: 71% | remaining at 0.75 h [36]: 42% | remaining at 0.75 h [37]: 19% | remaining at 1 h [38]: 92% | remaining at 1 h [39]: 100% | remaining at 1 h [40]: 73% | remaining at 1 h [41]: 50% | EC50 (Rattus norvegicus [42]): 4.5 µM | Activity (Rattus norvegicus [43]): Non-Toxic | fold change (FC) (Rattus norvegicus [44]): 2
